Converted amounts (≈) assume the structure as drawn.
Columns and labels:
Artemia salina = experiment: (§1) Toxicity in brine shrimp; assay type: organism-based; details: in vivo
A549 = experiment: Cytotoxicity against human A549 cells after 7 days by MTT assay; assay type: functional; details: A549, 168 h, read-out: ED50 (the source's name)
Method in brief: (§2)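 Standard 7-day MTT cytotoxicity assay on human tumour lines: A-549 (lung carcinoma), MCF-7 (breast carcinoma), HT-29 (colon adenocarcinoma), A-498 (kidney carcinoma), PC-3 (prostate adenocarcinoma), PACA-2 (pancreatic carcinoma). Adriamycin was run as the positive control standard.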

MCF7 = experiment: Cytotoxicity against human MCF7 cells after 7 days by MTT assay; assay type: functional; method in brief: as §2
HT-29 = experiment: Cytotoxicity against human HT29 cells after 7 days by MTT assay; assay type: functional; details: for EC50: Homo sapiens, HT-29, 168 h, read-out: ED50 (the source's name); method in brief: as §2
A498 = experiment: Cytotoxicity against human A498 cells after 7 days by MTT assay; assay type: functional; details: for EC50: Homo sapiens, A498, 168 h, read-out: ED50 (the source's name); method in brief: as §2
PC-3 = experiment: Cytotoxicity against human PC-3 cells after 7 days by MTT assay; assay type: functional; details: for EC50: Homo sapiens, PC-3, 168 h, read-out: ED50 (the source's name); method in brief: as §2
MIA PaCa-2 = experiment: Cytotoxicity against human PACA2 cells after 7 days by MTT assay; assay type: functional; details: for EC50: Homo sapiens, MIA PaCa-2, 168 h, read-out: ED50 (the source's name); method in brief: as §2
[1] = as §1; assay type: organism-based; details: artemia salina, in vivo

Row | Structure (SMILES) | LC50 (Artemia salina) [×10⁻² ug/ml] | EC50 (A549) [µg/mL] | ED50 (MCF7) [×10⁻⁴ ug/ml] | ED50 (HT-29) [×10⁻⁵ ug/ml] | ED50 (A498) [×10⁻⁸ ug/ml] | ED50 (PC-3) [×10⁻⁹ ug/ml] | ED50 (MIA PaCa-2) [×10⁻⁹ ug/ml] | LC50 [1] [µg/mL] | EC50 (HT-29) [µg/mL] | EC50 (A498) [µg/mL] | EC50 (PC-3) [µg/mL] | EC50 (MIA PaCa-2) [µg/mL] | EC50 (MCF7; Homo sapiens, MCF7, 168 h, read-out: ED50 (the source's name)) [µg/mL]
1 | CCCCCCC[C@H](O)CC[C@H](O)[C@H]1CC[C@H]([C@H]2CC[C@H]([C@H](O)CCCCCCCCCC[C@@H](O)CC3=C[C@H](C)OC3=O)O2)O1 | 4.3 | 0.0021 (≈ 0.00329 µM) | 7.8 | 1.8 | 3.1 | <1 | <1 | – | – | – | – | – | –
2 | CCCCCCCCCC[C@H](O)C[C@@H](O)[C@H]1CC[C@H]([C@H](O)CCC(=O)CCC[C@H](O)CCCCCC2=C[C@H](C)OC2=O)O1 [ANNOGLAXIN] | – | 1.1 (≈ 1.8 µM) | 4.3 | – | – | – | – | 0.29 (≈ 0.475 µM) | 0.18 (≈ 0.295 µM) | 1.8 (≈ 2.95 µM) | 0.87 (≈ 1.42 µM) | 1.6 (≈ 2.62 µM) | –
3 | COc1cccc2c1C(=O)c1c(O)c3c(c(O)c1C2=O)C[C@@](O)(C(=O)CO)C[C@@H]3O[C@H]1C[C@H](N)[C@H](O)[C@H](C)O1 [DOXORUBICIN] | – | 0.0013 (≈ 0.00239 µM) | – | – | – | – | – | – | 0.01 (≈ 0.0184 µM) | 0.0019 (≈ 0.0035 µM) | 0.02 (≈ 0.0368 µM) | 0.0043 (≈ 0.00791 µM) | 0.09 (≈ 0.166 µM)

— ChEMBL document CHEMBL1144050, “Two novel acetogenins, annoglaxin and 27-hydroxybullatacin, from Annona glabra” (J Nat Prod, 1999)
